Consider five compounds from PMC6319256 (Bioorganic & medicinal chemistry letters, 2018).

In one assay the test system is K-Ras^G12C. The settings on record: cited from earlier work.
The target in assay [1] is T1, cathepsin L (Homo sapiens, UniProt P07711). As to conditions: cited from earlier work; for kinact: cathepsin L, range stated for both compounds and both enzymes.
The target of assay [2] is T2, Cathepsin B (Homo sapiens, UniProt P07858). As to conditions: cited from earlier work; for kinact: cathepsin B, range stated for both compounds and both enzymes.
The target in assay [3] is T1, cathepsin L. Kind of assay: Cathepsin L inhibition kinetics. It is filed as biochemical.
Assay [4] addresses T1, cathepsin L. The experiment in a line: Irreversibility study. It is filed as biochemical. As to conditions: 50 μM compound preincubated with Cathepsin L (10 nM), gel filtration. The method, boiled down: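 Test compound at 50 μM was preincubated with cathepsin L at 10 nM, then passed through a desalting spin column. Flow-through aliquots were assayed for recovery of enzyme activity at several time points.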
(Size exclusion chromatography separates by hydrodynamic size, large species first.)

The target in assay [5] is T2, Cathepsin B. Kind of assay: Cathepsin B inhibition with and without preincubation. As to conditions: with and without preincubation of the inhibitor. It is filed as biochemical.
For the next assay, the target named is T3, Calpain I (Homo sapiens, UniProt P07384).
T3 sequence (P07384 1-714): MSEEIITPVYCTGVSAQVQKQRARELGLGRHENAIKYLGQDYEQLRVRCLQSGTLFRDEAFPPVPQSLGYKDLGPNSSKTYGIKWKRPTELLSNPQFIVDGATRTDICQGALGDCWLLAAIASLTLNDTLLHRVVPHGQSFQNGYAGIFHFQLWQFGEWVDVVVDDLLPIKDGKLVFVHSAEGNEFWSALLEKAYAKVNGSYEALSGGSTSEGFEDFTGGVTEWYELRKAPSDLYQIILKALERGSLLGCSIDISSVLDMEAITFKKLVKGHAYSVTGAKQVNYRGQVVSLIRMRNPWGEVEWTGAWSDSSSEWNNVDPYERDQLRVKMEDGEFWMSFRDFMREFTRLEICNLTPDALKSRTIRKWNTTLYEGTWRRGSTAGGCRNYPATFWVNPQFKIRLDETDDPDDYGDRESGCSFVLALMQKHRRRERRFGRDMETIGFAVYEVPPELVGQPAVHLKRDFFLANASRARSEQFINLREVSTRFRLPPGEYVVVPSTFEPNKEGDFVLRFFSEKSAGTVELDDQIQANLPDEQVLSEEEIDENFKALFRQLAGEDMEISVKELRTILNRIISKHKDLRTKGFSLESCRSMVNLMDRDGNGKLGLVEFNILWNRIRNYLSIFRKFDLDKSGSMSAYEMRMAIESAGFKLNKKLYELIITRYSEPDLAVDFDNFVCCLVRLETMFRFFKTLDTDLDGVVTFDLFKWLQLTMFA
T3 sequence (P04632 1-268 partner): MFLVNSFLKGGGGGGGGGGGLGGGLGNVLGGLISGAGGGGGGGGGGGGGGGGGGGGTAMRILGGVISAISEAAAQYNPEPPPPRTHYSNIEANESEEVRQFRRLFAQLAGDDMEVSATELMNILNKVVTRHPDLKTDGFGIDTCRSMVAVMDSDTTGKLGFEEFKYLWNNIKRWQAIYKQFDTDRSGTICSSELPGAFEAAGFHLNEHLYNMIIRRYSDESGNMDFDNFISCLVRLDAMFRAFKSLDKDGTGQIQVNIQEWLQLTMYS
Kind of assay: Calpain I inhibition with and without preincubation. The format is biochemical. The settings on record: with and without preincubation of the inhibitor.

A further assay has as its target T4, USP8 (Homo sapiens, UniProt P40818).
T4 sequence (P40818 1-1118): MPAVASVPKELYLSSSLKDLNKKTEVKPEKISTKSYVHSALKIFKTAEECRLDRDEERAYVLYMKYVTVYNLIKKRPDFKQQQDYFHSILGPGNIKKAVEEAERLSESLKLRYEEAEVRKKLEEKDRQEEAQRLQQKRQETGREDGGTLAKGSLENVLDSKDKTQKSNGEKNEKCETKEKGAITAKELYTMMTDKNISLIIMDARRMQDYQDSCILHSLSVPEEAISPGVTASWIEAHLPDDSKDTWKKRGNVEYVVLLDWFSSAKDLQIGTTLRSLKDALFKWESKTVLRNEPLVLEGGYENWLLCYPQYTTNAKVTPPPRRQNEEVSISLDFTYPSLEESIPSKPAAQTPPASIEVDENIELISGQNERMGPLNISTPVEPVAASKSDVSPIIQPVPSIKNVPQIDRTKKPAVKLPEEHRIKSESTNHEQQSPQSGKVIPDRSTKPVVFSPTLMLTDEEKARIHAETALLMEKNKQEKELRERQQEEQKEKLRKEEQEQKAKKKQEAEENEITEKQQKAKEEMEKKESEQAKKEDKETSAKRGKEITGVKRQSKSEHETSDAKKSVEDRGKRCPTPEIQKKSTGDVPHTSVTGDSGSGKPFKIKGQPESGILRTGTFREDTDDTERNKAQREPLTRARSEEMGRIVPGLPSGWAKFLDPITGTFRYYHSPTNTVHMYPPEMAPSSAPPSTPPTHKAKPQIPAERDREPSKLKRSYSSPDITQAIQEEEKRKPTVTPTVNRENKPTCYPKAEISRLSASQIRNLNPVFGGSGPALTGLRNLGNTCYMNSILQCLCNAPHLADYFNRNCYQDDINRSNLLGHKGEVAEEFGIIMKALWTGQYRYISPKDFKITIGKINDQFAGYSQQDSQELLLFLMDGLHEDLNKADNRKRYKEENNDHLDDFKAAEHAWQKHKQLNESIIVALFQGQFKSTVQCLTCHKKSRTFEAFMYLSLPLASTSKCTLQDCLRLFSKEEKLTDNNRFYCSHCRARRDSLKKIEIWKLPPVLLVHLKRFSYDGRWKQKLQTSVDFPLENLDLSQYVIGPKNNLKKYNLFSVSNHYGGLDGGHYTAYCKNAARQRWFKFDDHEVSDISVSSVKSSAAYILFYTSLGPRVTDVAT
The experiment in a line: USP8 inhibition with and without preincubation. The settings on record: with and without preincubation of the inhibitor. It is filed as biochemical.

Each structure is given as a SMILES string. “Also recorded” adds a separate entry of the source.

T1 sequence (P07711 114-333): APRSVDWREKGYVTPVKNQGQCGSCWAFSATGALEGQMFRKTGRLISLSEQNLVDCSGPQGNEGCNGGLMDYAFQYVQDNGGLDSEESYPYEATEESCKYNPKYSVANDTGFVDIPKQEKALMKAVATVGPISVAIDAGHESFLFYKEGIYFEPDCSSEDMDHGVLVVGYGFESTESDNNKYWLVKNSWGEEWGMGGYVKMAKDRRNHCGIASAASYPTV

With `C=CC(=O)N1CCN(c2ncnc3c(F)c(-c4c(O)cccc4F)c(Cl)cc23)CC1` [ARS-1620], the activity in vivo result in the assay on K-Ras^G12C is reported as “active in vivo”.
In general, kinact refers to the maximal first-order rate at which the target is inactivated. Regarding `O=C(N[C@H](/C=C/S(=O)(=O)c1ccccc1)CCc1ccccc1)[C@H](Cc1ccccc1)NC(=O)N1CCOCC1` [compound 7], on cathepsin L [1], the kinact was 0.17 to 0.36 s⁻¹ and the “selectivity cathepsin L vs B as judged by Ki values” is given as “more selective at inhibiting cathepsin L”. Besides, on Cathepsin B [2], the kinact was 0.17 to 0.36 s⁻¹.
Regarding `O=C(N[C@H](/C=C/S(=O)(=O)c1ccccc1)CCc1ccccc1)[C@H](Cc1cc(I)c(O)c(I)c1)NC(=O)N1CCOCC1` [compound 8], at cathepsin L [1], the kinact was 0.17 to 0.36 s⁻¹ and the “selectivity cathepsin L vs B as judged by Ki values” is given as “reversed selectivity”. The kinact at Cathepsin B [2] was 0.17 to 0.36 s⁻¹. For the same compound, the “potency for cathepsin B (kinact/Ki values)” value at Cathepsin B [2] (relative to compound 7) was “increased potency”.
As for `C[C@@H](Oc1ccc(Br)cc1Br)C(=O)NC/C=C/S(C)(=O)=O` [compound 11], the “inhibition of cathepsin L” value on cathepsin L [3] is “time and dose dependent inhibition”.
As to `CS(=O)(=O)/C=C/CNC(=O)COc1ccc(Br)cc1Br` [compound 13], at cathepsin L [3] (varying concentrations of compound), the “mode of inhibition (shift of substrate Km)” value is reported as “substrate competitive inhibitor”. Further, the reversibility of inhibition result on cathepsin L [4] is reported as “irreversibly”. For the same compound, on Cathepsin B [5], the “inhibition of Cathepsin B” value was “did not inhibit; also recorded: does not inhibit”. Also, the “inhibition of Calpain I” value at Calpain I is given as “did not inhibit; also recorded: does not inhibit”. Also, the “inhibition of USP8” value at USP8 is “did not inhibit; also recorded: does not inhibit”.
